Most compounds without a hit are left out; they make up all but 1.1% or so of the library.
C-LANA FP: inhibitors of KSHV C-LANA binding to DNA, primary screen, biochemical, fluorescence polarization, FAM-LBS DNA, MBP-C-LANA, single point; inhibition, % at 9 µM; 340,000 tested, 0.078% active; Kaposi's sarcoma herpesvirus LANA C-terminal domain (residues 932-1162) DNA binding;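 active = highest replicate inhibition at or above 60% at 9 µM, even if other replicates fall short; inactive = all replicates below 60% inhibition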;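 also: 0% = neutral control wells and 100% = 4 µM acridine orange control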
miR122 inh: miR-122 Renilla sensor signal increase in Huh7, primary screen, miR-122 inhibitor project, cell-based, single point, plate reader; Huh7 miR-122 Renilla luciferase sensor, 48 h; neutral wells = 0, positive control = 100; activation (reporter increase), % at 12.5 µM; 340,000 tested, 0.3% active; AID 602342, 2012;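 active = mean replicate activation score at least 90 and every replicate individually at or above 90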;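 also: higher luciferase means less miR-122 activity so hits act as miR-122 inhibitors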
CAL PDZ FP-1: CAL PDZ peptide-binding inhibitors, primary screen, biochemical, fluorescence polarization, Cer-tagged CAL PDZ, HTS; Golgi-associated PDZ and coiled-coil motif-containing protein (Homo sapiens), Q9HD26; purified CAL PDZ, TMR-peptide fluorescence polarization, 1 h; inhibition, % at 20 µM; 330,000 tested, 0.02% active; AID 504414, 2011;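 active = highest replicate inhibition of at least 40%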;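 also: plate controls were DMSO neutral control wells for no effect and unlabeled competitor peptide control wells for full effect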
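System: tagged CAL PDZ domain. Schedule: 1 h room-temperature incubation prior to read. Signal: fluorescence polarization (mP). Measure: percent inhibition from loss of millipolarization.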
CAL PDZ FP-2: untagged CAL PDZ binding inhibitors, primary screen, biochemical, fluorescence polarization, HTS. Golgi-associated PDZ and coiled-coil motif-containing protein (Homo sapiens), Q9HD26. purified CAL PDZ, TMR-peptide fluorescence polarization, 1 h. inhibition, % at 24.9 µM. 300,000 tested, 0.92% active. AID 602252, 2012;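 active = mean inhibition of at least 30% with at least half of replicates also reaching 30%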;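 also: 0% = DMSO neutral control and 100% = excess unlabeled competitor peptide PRC23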
Keap1-Nrf2 PPI: Keap1-Nrf2 protein-protein interaction inhibitors, primary screen, biochemical, fluorescence polarization, single point. 340,000 tested, 0.15% active. AID 504523, 2011. Keap1 Kelch-Nrf2 peptide fluorescence polarization, 1536-well. Kelch-like ECH-associated protein 1 (Homo sapiens), Q14145. inhibition, % at 9.4 µM; in the data active = inhibition above about 12%;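 also: human Keap1 Kelch domain with fluorescein labeled Nrf2 9mer peptide probe; 0% = neutral control wells and 100% = peptide positive control; higher means more block of Keap1 binding to Nrf2 peptide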
Target sequence (Q14145 whole entry, looked up, the tested form may be a part): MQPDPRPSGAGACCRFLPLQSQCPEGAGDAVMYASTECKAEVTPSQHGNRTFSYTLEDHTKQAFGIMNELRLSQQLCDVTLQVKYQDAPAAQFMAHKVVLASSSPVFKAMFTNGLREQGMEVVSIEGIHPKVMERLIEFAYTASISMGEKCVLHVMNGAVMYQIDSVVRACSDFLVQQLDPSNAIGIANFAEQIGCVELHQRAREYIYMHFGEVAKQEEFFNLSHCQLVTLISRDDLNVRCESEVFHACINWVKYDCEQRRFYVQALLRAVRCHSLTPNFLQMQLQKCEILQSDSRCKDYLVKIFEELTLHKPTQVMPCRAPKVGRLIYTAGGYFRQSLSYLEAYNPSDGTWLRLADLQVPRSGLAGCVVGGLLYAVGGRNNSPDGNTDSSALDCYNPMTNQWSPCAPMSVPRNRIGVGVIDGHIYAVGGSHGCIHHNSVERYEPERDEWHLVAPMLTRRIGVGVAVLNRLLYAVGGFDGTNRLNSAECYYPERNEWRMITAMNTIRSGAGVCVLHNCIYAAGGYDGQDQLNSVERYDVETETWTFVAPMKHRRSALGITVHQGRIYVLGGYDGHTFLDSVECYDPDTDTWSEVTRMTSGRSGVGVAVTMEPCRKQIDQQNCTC
Numbers without * were called inactive; · = not tested or not shown; + = active, no number; ! = not active in a repeat; [ ] = another dose, or the depositor's remark.

SMILES	C-LANA FP	miR122 inh	CAL PDZ FP-1	CAL PDZ FP-2	Keap1-Nrf2 PPI
O=C(Nc1ccc(Cl)cc1)c1cc(S(=O)(=O)Nc2ccccn2)ccc1Cl	-1	19	-2	·	-2
O=C(O)c1ccc(NC2=C(Cl)C(=O)c3ccccc3C2=O)cc1	4	-2	2	-6	9.3*
Cc1ccc(C)c(NC(=O)CSc2nnc(CSc3nc(C)cc(C)n3)n2Cc2ccco2)c1	-1	119*	0	-1	-3
COCCN(C(=O)CSc1nc2ccccc2s1)c1c(N)n(Cc2ccccc2)c(=O)[nH]c1=O	9	·	-1	99*	-3
Cc1ccc(/C(=N\S(=O)(=O)c2ccc(Br)cc2)Nc2ccccc2C)cc1	0	15	-1	65*	3
O=C(Nc1ccc(N2CCOCC2)c(S(=O)(=O)Nc2ccccc2Cl)c1)c1ccccc1	-4	·	0	-5	2
C[C@H]1CN([C@@H](C)CO)S(=O)(=O)c2ccc(C3=CCCC3)cc2O[C@H]1CN(C)Cc1ccncc1	·	-7[16.7 µM]	·	·	·
CC(C)(C)c1cc(C(F)(F)F)n2ncc(-c3ccccc3)c2n1	-1	-4	-3	-3	2
CCOC(=O)C1(Cc2cccc(Cl)c2)CCCN(C(=O)c2ccnn2C)C1 (configuration not stated)	-1	0	-1	41*	5
CCc1ccccc1NC(=O)CSC1=C(C#N)C(c2ccc(O)c(OC)c2)C2=C(CCCC2=O)N1 (configuration not stated)	-2	-3	-2	0	-7
Nc1c(Cl)cc(N=Nc2ccccc2)cc1Cl	2	5	0	+	4
CC(C)NC(=O)N(C)C[C@H]1Oc2cc(C#CC3CC3)ccc2S(=O)(=O)N([C@H](C)CO)C[C@@H]1C	·	35[16.7 µM]	·	·	·
CC(=O)N1c2ccc(S(=O)(=O)N3CCC(C(=O)Nc4cc(C)ccn4)CC3)cc2CC1C (configuration not stated)	0	-8	-1	67*	0
CC1(CNC(=O)C(=O)NCC2(C)CO2)CO1 (configuration not stated)	2	-11	1	41*	1
Oc1ccccc1C=NCCCCCCN=Cc1ccccc1O	-5	7	0	+	-4
CNC(=O)C[C@H]1CC[C@H]2[C@H](COc3ccc(NC(=O)c4cccs4)cc3C(=O)N2C)O1	·	8[16.7 µM]	·	·	·
O=S(=O)(Nc1ccc2cn[nH]c2c1)c1cc(Br)ccc1Br	-1	180*	-1	-3	-1
COc1cc(C)c(S(=O)(=O)N2CCN=C2c2ccccc2)cc1C	2	·	-1	-3	0
CCS(=O)(=O)Nc1cc(OC)c(OC)cc1Cc1nccc2cc(OC)c(OC)cc12	2	-10	-1	65*	3
CNC(=O)c1cc2cc(OC)ccc2n1CCN(C)C	1	0	·	47*	-4
C[C@]12CCC(=O)C[C@@H]1CC[C@@H]1[C@@H]2CC[C@]2(C)[C@@H](C(=O)COC(=O)CCC(=O)O)CC[C@@H]12	3	-5	-1	167*!	4
O=C(NCCc1ccccc1)c1ncn[nH]1	1	-8	-2	-3	5
C[C@H]1CN([C@@H](C)CO)C(=O)c2cc(-c3ccc(F)cc3)cnc2O[C@@H]1CN(C)C(=O)Nc1ccc(F)cc1	·	4[16.7 µM]	·	·	·
COc1cc2c3nnc(-c4ccc(F)cc4)c-3cn(Cc3ccc(F)cc3)c2cc1OC	24	1	1	·	8
C[C@@H]1CN([C@@H](C)CO)C(=O)c2cccc(NC(=O)C3CCOCC3)c2O[C@H]1CN(C)S(C)(=O)=O	·	-2[16.7 µM]	·	·	·
SMILES	C-LANA FP	miR122 inh	CAL PDZ FP-1	CAL PDZ FP-2	Keap1-Nrf2 PPI
Cn1c(=O)n(C)c2cc(NS(=O)(=O)c3ccc4c(c3)CCCC4)ccc21	1	·	-1	·	-3
O=C(CNCC(=O)Nc1ccc(F)c(F)c1F)Nc1ccc(F)c(F)c1F	2	-11	·	-9	-2
C[C@@H]1CCCCO[C@@H](CN(C)C(=O)NC2CCCCC2)[C@H](C)CN([C@@H](C)CO)C(=O)c2cc(NC(=O)c3ccncc3)ccc2O1	·	-2[16.7 µM]	·	·	·
C[C@H](CO)N1C[C@H](C)[C@@H](CN(C)C(=O)c2ccncc2)Oc2ncc(C#CC3CC3)cc2C1=O	·	-7[16.7 µM]	·	·	·
COc1ccc2o/c(=N\O)c(C(=O)Nc3ccc(C)cc3)cc2c1	0	·	0	80*	1
CC(C)NC(=O)N(C)C[C@H]1Oc2ccc(NC(=O)Cn3cnnn3)cc2C(=O)N([C@@H](C)CO)C[C@H]1C	·	0[16.7 µM]	·	·	·
N/N=C(/Cc1nc2ccccc2[nH]1)c1ccc([N+](=O)[O-])cc1	-1	·	0	73*	-6
CNC(=O)c1cc(Nc2nnc(C)c3ccccc23)ccc1OC	-1	15	·	35*	1
C[C@H](CO)N1C[C@H](C)[C@@H](CN(C)C(=O)Nc2cccc3ccccc23)Oc2c(NS(=O)(=O)c3cccs3)cccc2C1=O	·	-2[16.7 µM]	·	·	·
CN1/C(=C/C=C(C#N)C#N)C(C)(C)c2ccccc21	150*	-2	0	-4	-226
O=C(O)c1ccc(NS(=O)(=O)c2cccc3cccnc23)cc1	0	5	0	14	-2
CCOCCCNC(=O)c1ccc2c(=O)n(Cc3ccc4c(c3)OCO4)c(=S)[nH]c2c1	-2	-1	34	37*	-4
Cc1ccc(S(=O)(=O)NC(C(=O)Oc2ccc3ccc(=O)oc3c2)c2ccccc2)cc1 (configuration not stated)	0	4	-1	·	-19
COc1ccccc1CNC(=O)c1ccc(S(=O)(=O)N(C)c2ccccc2)cc1	0	·	-1	·	-2
CC1CCN(Cc2c(C(=O)N/N=C/c3cc(Br)ccc3O)nnn2-c2nonc2N)CC1	0	6	-1	-5	-4
COc1ccc(CN2CCC(n3nccc3NC(=O)C3CCCC3)CC2)c(OC)c1	1	·	-2	-1	-4
Cc1ccc(Nc2nc(C(=O)NCc3ccco3)cs2)cc1	0	162*	2	·	0
CNC(=O)COC(=O)c1ccc(NS(=O)(=O)c2ccc3c(c2)OCCO3)cc1	1	·	-1	-2	5
C[C@H]1CN([C@@H](C)CO)C(=O)c2cccc(NS(=O)(=O)c3ccc(Cl)cc3)c2O[C@H]1CN(C)S(C)(=O)=O	·	6[16.7 µM]	·	·	·
Cc1ccc(S(=O)(=O)NCCC(=O)Oc2ccc3ccc(=O)oc3c2)cc1	10	237*	-1	-3	3
O=C(CNC(=O)c1ccccc1Cl)N/N=C/c1ccc2c(c1)OCO2	0	·	-2	96*	0

Assay outcomes from PubChem.
